This note sets out measurements from ChEMBL document CHEMBL1128719, “The synthesis, structure-activity, and structure-side effect relationships of a series of 8-alkoxy- and 5-amino-8-alkoxyquinolone antibacterial agents” (J Med Chem, 1995).

Assay [1] relates to Staphylococcus aureus. The assay is described as follows: In vitro antibacterial activity was tested for Staphylococcus aureus UC-76. The format is functional. An outline of the steps: (§1)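 Microtitration (microdilution) MIC determination in μg/mL against a panel of Gram-positive, Gram-negative and anaerobic organisms. Values come from duplicate or triplicate experiments and are stated accurate to ±50%.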

The test system of a further assay is Clostridioides difficile. The assay is described as follows: In vitro antibacterial activity was tested for Clostridium diff CD1-1. The format is functional.
The test system of the next assay is Klebsiella pneumoniae. The assay is described as follows: In vitro antibacterial activity was tested for Klebsiella pneumoniae MGH-2. The format is functional. An outline of the steps: as §1
Assay [2] deals with Staphylococcus aureus. The assay is described as follows: In vitro antibacterial activity was tested for Staphylococcus aureus H228. The format is functional. The essentials: as §1
Another assay relates to Pseudomonas aeruginosa. The assay is described as follows: In vitro antibacterial activity was tested for Pseudomonas aeruginosa UI-18. In kind it is functional. The essentials:
as §1

Assay [3] concerns Peptoniphilus asaccharolyticus. The assay is described as follows: In vitro antibacterial activity was tested for Pepto asac PA 3-1. The format is functional. The essentials: as §1
The next assay deals with Enterobacter cloacae. The assay is described as follows: In vitro antibacterial activity was tested for Enterobacter cloacae HA2646. In kind it is functional.
Assay [4] has as its system Escherichia coli. The assay is described as follows: In vitro antibacterial activity was tested for Escherichia coli Vogel. In kind it is functional. The essentials:
as §1

The test system of the next assay is Bacteroides fragilis. The assay is described as follows: In vitro antibacterial activity against Bacteroides fragilis BFA. In kind it is functional. The essentials:
as §1

Another assay deals with Providencia rettgeri. The assay is described as follows: In vitro antibacterial activity was tested for Providencia rettgeri H1771. The format is functional. The essentials:
as §1

In another assay the test system is Clostridium perfringens. The assay is described as follows: In vitro antibacterial activity against Clostridium perfringens CP 3-1. The format is functional.
A further assay concerns Enterococcus faecalis. The assay is described as follows: In vitro antibacterial activity was tested for Streptococcus faecalis MGH-2. The format is functional. An outline of the steps: as §1
Assay [5] has as its system Escherichia coli. The assay is described as follows: In vitro antibacterial activity was tested for Escherichia coli H560. The format is functional. The essentials: as §1
The subject of a further assay is Streptococcus pyogenes. The assay is described as follows: In vitro antibacterial activity was tested for Streptococcus pyogenes C203. The format is functional. The essentials: as §1
A further assay has as its system Cutibacterium acnes. The assay is described as follows: In vitro antibacterial activity was tested for Propion acnes PA5-1. In kind it is functional. An outline of the steps: as §1
The next assay deals with Streptococcus pneumoniae. The assay is described as follows: In vitro antibacterial activity was tested for Streptococcus pneumoniae SV-1. The format is functional. An outline of the steps: as §1
For another assay, the system named is V79. The assay is described as follows: Clonogenic cytotoxicity against Chinese hamster V-79 cells. The format is functional, cell-based. Conditions: Cricetulus griseus.

Converted amounts (≈) assume the structure as drawn. Bounds are passed on as bounds.

On to `CCNCC1CCN(c2c(F)cc3c(=O)c(C(=O)O)cn(C4CC4)c3c2OC)C1` (stereo not drawn), for which the MIC against Staphylococcus aureus [1] worked out at 0.006 µg/mL (≈ 0.0149 µM); with Clostridioides difficile, 0.2 µg/mL (≈ 0.496 µM); with Klebsiella pneumoniae it was 0.2 µg/mL (≈ 0.496 µM); against Staphylococcus aureus [2], 0.025 µg/mL (≈ 0.062 µM); against Pseudomonas aeruginosa, 1.6 µg/mL (≈ 3.97 µM); in assay [3], 0.2 µg/mL (≈ 0.496 µM). The MIC against Enterobacter cloacae was 0.1 µg/mL (≈ 0.248 µM); against Escherichia coli [4] it was 0.1 µg/mL (≈ 0.248 µM); with Bacteroides fragilis it was 0.4 µg/mL (≈ 0.991 µM); in the assay on Providencia rettgeri it was 0.4 µg/mL (≈ 0.991 µM); in the assay with Clostridium perfringens, 0.05 µg/mL (≈ 0.124 µM); in the assay with Enterococcus faecalis it was 0.025 µg/mL (≈ 0.062 µM). Also, the minimum inhibitory concentration (MIC) in the assay with Escherichia coli [5] was 0.05 µg/mL (≈ 0.124 µM); in the assay with Streptococcus pyogenes, 0.013 µg/mL (≈ 0.0322 µM); against Cutibacterium acnes it was 0.4 µg/mL (≈ 0.991 µM); with Streptococcus pneumoniae it was 0.013 µg/mL (≈ 0.0322 µM).

Take `NC1CCCN(c2nc3c(cc2F)c(=O)c(C(=O)O)cn3C2CC2)C1` (stereo not drawn): the MIC is above 25 µg/mL in the assay with Clostridioides difficile; 6.3 µg/mL (≈ 18.2 µM) in [3]; 25 µg/mL (≈ 72.2 µM) in the assay with Bacteroides fragilis; 0.8 µg/mL (≈ 2.31 µM) with Clostridium perfringens; 6.3 µg/mL (≈ 18.2 µM) with Cutibacterium acnes.

For the compound `CCOc1c(N2CCCC(N)C2)c(F)cc2c(=O)c(C(=O)O)cn(C3CC3)c12` (stereo not drawn), the minimal inhibitory concentration (MIC) in the assay with Staphylococcus aureus [1] was found to be 0.025 µg/mL (≈ 0.0642 µM); against Klebsiella pneumoniae it was 0.4 µg/mL (≈ 1.03 µM); in the assay with Staphylococcus aureus [2], 0.1 µg/mL (≈ 0.257 µM); in the assay on Pseudomonas aeruginosa it was 3.1 µg/mL (≈ 7.96 µM); against Enterobacter cloacae, 0.4 µg/mL (≈ 1.03 µM); in the assay on Escherichia coli [4] it was 0.2 µg/mL (≈ 0.514 µM). In addition, the minimum inhibitory concentration (MIC) in the assay with Providencia rettgeri came to 0.8 µg/mL (≈ 2.05 µM); in the assay with Enterococcus faecalis it was 0.2 µg/mL (≈ 0.514 µM); in the assay with Escherichia coli [5] it was 0.2 µg/mL (≈ 0.514 µM); in the assay on Streptococcus pyogenes it was 0.2 µg/mL (≈ 0.514 µM); with Streptococcus pneumoniae, 0.2 µg/mL (≈ 0.514 µM). In the assay with V79, this compound showed an IC50 of 210 µg/mL (≈ 539 µM).

For `COc1c(N2CC[C@H](N)C2)c(F)c(N)c2c(=O)c(C(=O)O)cn(C3CC3)c12`, the MIC in the assay on Staphylococcus aureus [1] stood at 0.013 µg/mL (≈ 0.0345 µM); against Clostridioides difficile, 3.1 µg/mL (≈ 8.24 µM); in the assay with Klebsiella pneumoniae, 0.1 µg/mL (≈ 0.266 µM); with Staphylococcus aureus [2] it was 0.025 µg/mL (≈ 0.0664 µM); in the assay with Pseudomonas aeruginosa, 0.8 µg/mL (≈ 2.13 µM); in assay [3], 1.6 µg/mL (≈ 4.25 µM). Moreover, the MIC came out at 0.05 µg/mL (≈ 0.133 µM) in the assay with Enterobacter cloacae; 0.05 µg/mL (≈ 0.133 µM) with Escherichia coli [4]; 1.6 µg/mL (≈ 4.25 µM) in the assay with Bacteroides fragilis; 0.2 µg/mL (≈ 0.531 µM) in the assay on Providencia rettgeri; 0.8 µg/mL (≈ 2.13 µM) with Clostridium perfringens; 0.1 µg/mL (≈ 0.266 µM) against Enterococcus faecalis. In addition, the minimum inhibitory concentration (MIC) with Escherichia coli [5] is 0.05 µg/mL (≈ 0.133 µM); in the assay with Streptococcus pyogenes it was 0.05 µg/mL (≈ 0.133 µM); against Cutibacterium acnes it was 1.6 µg/mL (≈ 4.25 µM); in the assay on Streptococcus pneumoniae, 0.025 µg/mL (≈ 0.0664 µM).

In the assay on V79, `Nc1c(F)c(N2CCCC(N)C2)c(F)c2c1c(=O)c(C(=O)O)cn2C1CC1` (stereo not drawn) had an IC50 of 19 µg/mL (≈ 50.2 µM).

For the compound `CCOc1c(N2CCNC(C)C2)c(F)cc2c(=O)c(C(=O)O)cn(C3CC3)c12` (stereo not drawn), the MIC was determined as 0.05 µg/mL (≈ 0.128 µM) in the assay on Staphylococcus aureus [1]; 6.3 µg/mL (≈ 16.2 µM) against Clostridioides difficile; 0.2 µg/mL (≈ 0.514 µM) against Klebsiella pneumoniae; 0.2 µg/mL (≈ 0.514 µM) against Staphylococcus aureus [2]; 3.1 µg/mL (≈ 7.96 µM) in the assay with Pseudomonas aeruginosa; 1.6 µg/mL (≈ 4.11 µM) in assay [3]. Also, the minimal inhibitory concentration (MIC) is 0.1 µg/mL (≈ 0.257 µM) in the assay with Enterobacter cloacae; 0.1 µg/mL (≈ 0.257 µM) in the assay with Escherichia coli [4]; 3.1 µg/mL (≈ 7.96 µM) in the assay with Bacteroides fragilis; 0.4 µg/mL (≈ 1.03 µM) against Providencia rettgeri; 0.8 µg/mL (≈ 2.05 µM) in the assay on Clostridium perfringens; 0.2 µg/mL (≈ 0.514 µM) in the assay on Enterococcus faecalis. Besides, the MIC against Escherichia coli [5] is 0.05 µg/mL (≈ 0.128 µM); in the assay on Streptococcus pyogenes, 0.2 µg/mL (≈ 0.514 µM); in the assay on Cutibacterium acnes it was 3.1 µg/mL (≈ 7.96 µM); in the assay on Streptococcus pneumoniae it was 0.05 µg/mL (≈ 0.128 µM).

Consider `COc1c(N2CCC(CN)C2)c(F)cc2c(=O)c(C(=O)O)cn(C3CC3)c12` (stereo not drawn), for which the MIC against Staphylococcus aureus [1] is 0.003 µg/mL (≈ 0.00799 µM); in the assay on Clostridioides difficile it was 0.2 µg/mL (≈ 0.533 µM); with Klebsiella pneumoniae, 0.1 µg/mL (≈ 0.266 µM); against Staphylococcus aureus [2] it was 0.025 µg/mL (≈ 0.0666 µM); with Pseudomonas aeruginosa it was 0.8 µg/mL (≈ 2.13 µM); in assay [3] it was 0.2 µg/mL (≈ 0.533 µM). The minimum inhibitory concentration (MIC) in the assay on Enterobacter cloacae came out at 0.05 µg/mL (≈ 0.133 µM); against Escherichia coli [4], 0.05 µg/mL (≈ 0.133 µM); in the assay on Bacteroides fragilis, 0.2 µg/mL (≈ 0.533 µM); against Providencia rettgeri it was 0.1 µg/mL (≈ 0.266 µM); against Clostridium perfringens, 0.1 µg/mL (≈ 0.266 µM); with Enterococcus faecalis, 0.013 µg/mL (≈ 0.0346 µM). In addition, the MIC was 0.025 µg/mL (≈ 0.0666 µM) in the assay with Escherichia coli [5], 0.003 µg/mL (≈ 0.00799 µM) against Streptococcus pyogenes, 0.2 µg/mL (≈ 0.533 µM) against Cutibacterium acnes and 0.003 µg/mL (≈ 0.00799 µM) in the assay on Streptococcus pneumoniae.

For `CCOc1c(N2CCC(C)(CN)C2)c(F)c(N)c2c(=O)c(C(=O)O)cn(C3CC3)c12` (stereo not drawn), the minimum inhibitory concentration (MIC) with Staphylococcus aureus [1] came out at 0.025 µg/mL (≈ 0.0597 µM); with Clostridioides difficile, 6.3 µg/mL (≈ 15.1 µM); against Klebsiella pneumoniae it was 0.8 µg/mL (≈ 1.91 µM); with Staphylococcus aureus [2], 0.1 µg/mL (≈ 0.239 µM); with Pseudomonas aeruginosa, 3.1 µg/mL (≈ 7.41 µM); in [3], 0.8 µg/mL (≈ 1.91 µM). Besides, the minimum inhibitory concentration (MIC) in the assay with Enterobacter cloacae was determined as 0.4 µg/mL (≈ 0.956 µM); against Escherichia coli [4], 0.2 µg/mL (≈ 0.478 µM); in the assay on Bacteroides fragilis, 3.1 µg/mL (≈ 7.41 µM); against Providencia rettgeri, 1.6 µg/mL (≈ 3.82 µM); in the assay with Clostridium perfringens, 0.4 µg/mL (≈ 0.956 µM); in the assay on Enterococcus faecalis, 0.1 µg/mL (≈ 0.239 µM). Besides, the minimum inhibitory concentration (MIC) in the assay with Escherichia coli [5] was 0.1 µg/mL (≈ 0.239 µM); against Streptococcus pyogenes, 0.1 µg/mL (≈ 0.239 µM); against Cutibacterium acnes, 3.1 µg/mL (≈ 7.41 µM); in the assay with Streptococcus pneumoniae, 0.05 µg/mL (≈ 0.119 µM).

What is called MIC is the least concentration at which growth counts as inhibited. A low value points to a more susceptible organism. In general, IC50 refers to the concentration needed to halve the response being measured. Read a low IC50 as higher potency.
